# Biofilm kill mix: mixture kills Candida albicans biofilm cells | C. albicans biofilm persisters + clotrimazole, fluorescence viability; primary screen in compound mixtures of four per well | inhibition, % at 7.6 µM | 120,000 compounds, 0.02% hits | AID 1242;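 active = inhibition above 30.3% in the primary screen of four-compound pools, then above 30% when the compound was retested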;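 note: compounds exposed to preformed 24 h biofilms for 48 h; 0% = untreated biofilm control and 100% = clotrimazole plus chlorhexidine kill blank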
#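 System: C. albicans CAF4-2 wild-type biofilms; Medium: RPMI/MOPS medium, pH 7.0; Reagent: Clotrimazole, 50 µg/mL; Times: biofilm formation 24 h, compound exposure 48 h, 37 °C; Detection: 2-h Alamar Blue fluorescence, 535/590 nm excitation/emission; Evaluation: percent inhibition of biofilm viability.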
# Mcl-1 Bim block: inhibitors of Bim-Mcl-1 interaction, human; Bead-based flow cytometry, Bim peptide-Mcl-1 binding; 190,000 compounds, 0.1% hits; Q07820; inhibition, % at 10 µM; AID 1009; in the data active = inhibition above about 40%;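 note: 0% = no compound tracer wells and 100% = peptide blocker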
# Target sequence (Q07820 whole entry, looked up): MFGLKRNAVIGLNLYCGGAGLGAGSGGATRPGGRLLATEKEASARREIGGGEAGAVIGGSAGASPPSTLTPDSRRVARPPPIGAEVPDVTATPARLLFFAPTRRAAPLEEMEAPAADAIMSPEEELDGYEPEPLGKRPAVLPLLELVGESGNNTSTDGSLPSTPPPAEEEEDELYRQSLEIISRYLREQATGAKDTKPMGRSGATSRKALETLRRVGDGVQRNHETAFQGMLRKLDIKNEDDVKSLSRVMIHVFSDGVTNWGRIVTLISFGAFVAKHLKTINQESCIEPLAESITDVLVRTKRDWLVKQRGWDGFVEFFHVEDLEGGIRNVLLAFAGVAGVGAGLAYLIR
# Mcl1-Noxa inh: Mcl-1/Noxa interaction inhibition; TR-FRET Mcl-1/Noxa peptide binding, 2 h; inhibition, % at 21.7 µM; 220,000 compounds, 1.5% hits; AID 1022;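 active = compounds that cut the protein-peptide binding signal by more than 50% relative to plate controls in a single-dose test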;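 note: His-tagged Mcl-1 with rhodamine Noxa BH3 peptide and terbium anti-His antibody; 0% = Mcl-1 plus Noxa peptide wells and 100% = peptide-only wells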
# Mcl1 Bid PPI: disrupts binding of human Mcl-1 to Bid peptide; TR-FRET Mcl-1/Bid-Dy647 peptide binding, 1536-well; AID 1021; 220,000 compounds, 0.97% hits; inhibition, % at 21.7 µM;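 active = compounds that cut the binding signal by more than half at the single screening dose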;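 note: His-tagged Mcl-1 with europium anti-His antibody binding Bid BH3 peptide; 0% = Mcl-1 plus peptide wells and 100% = peptide-only wells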
# m-calpain inh: inhibitors of pig calpain II | purified calpain II, fluorogenic peptide substrate, 30 min | inhibition, % at 16 µM | 220,000 compounds, 0.37% hits | AID 1236;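 active = inhibition above about 50%, limit read from the data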
# Arbovirus anti: blocks arbovirus infection; arbovirus infection cell-based antiviral screen; inhibition, % at 10 µM; 200,000 compounds, 0.37% hits; AID 1251; in the data active = inhibition above about 30%
# * marks the source's active call; other numbers are inactive results; i = inactive; ? = inconclusive; . = not tested or not shown. Most compounds without a hit are left out; they make up all but 2.8% or so of the library.
SMILES,Biofilm kill mix,Mcl-1 Bim block,Mcl1-Noxa inh,Mcl1 Bid PPI,m-calpain inh,Arbovirus anti
O=c1/c(=C/c2ccc(O)cc2)sc2n1CCCN=2,.,-6,-5,-31,-8,47*
CC(C)(C)/C(O)=C(/C#N)c1nc2ccccc2[nH]1,.,2,12,-12,-1,-4
CCC1(C(=O)OC)CCc2c(cc(OC)c3ccccc23)C1=O (stereo not drawn),-2,.,88*,-1,-334,.
CCCCNC(=O)CSc1nc2ccsc2c(=O)n1CCCC(=O)NCCc1ccc(S(N)(=O)=O)cc1,2,0,15,1,27,-7
CC(=O)Nc1ccc(S(=O)(=O)NCC2CCC(C(=O)NCCC3=CCCCC3)CC2)cc1 (stereo not drawn),.,2,10,-9,52*,-4
CCOC(=O)N1CCC(Nc2ccc(N3C(=O)C4CCCCC4C3=O)cc2[N+](=O)[O-])CC1 (stereo not drawn),-5,-3,12,23,98*,-3
Cc1ccc(NC(=O)CN2CCc3ccccc3C2)cc1S(=O)(=O)N(C)C,3,-3,19,11,6,7
COc1ccc(N2Cc3cccc(C(=O)N4CCN(C(=O)c5ccco5)CC4)c3C2=O)cc1,.,2,74*,-26,-116,6
O=C1c2ccccc2C(=O)N1CCc1csc(-c2cccc(F)c2)n1,.,-2,12,-6,9,-3
COc1ccc(CNc2ccc([N+](=O)[O-])cc2C)cc1,16,.,10,2,82*,.
O=[N+]([O-])c1cccc(N/N=C/c2cccc3ccccc23)c1,6,-2,59*,-13,30,-3
CCCCCCC(=O)Oc1ccc(N2C(=O)CCC2=O)cc1,20,2,55*,5,8,7
CSCCC(C(=O)OC1CCOC1=O)N1C(=O)c2ccccc2C1=O (stereo not drawn),9,0,0,-27,-82,5
CC(C)(CO)Nc1nc(Cl)nc(NC2CCCCC2)n1,22,.,3,-1,-6,.
O=C(/C=C/c1cc[n+](CC(=O)c2ccc3cccc4c3c2CC4)cc1)c1ccc2cccc3c2c1CC3,?,.,55*,99*,-96,.
N#CCCN(Cc1cccnc1)C(=S)Nc1ccc(OC(F)F)cc1,8,-2,-14,-37,-8,31*
CSc1ccccc1NC(=O)CO/N=C(\C)c1cc2ccccc2o1,7,0,1,-12,16,38*
COC(=O)CSc1ncnc2c1sc1nc(-c3ccco3)c3c(c12)CC(C)(C)OC3,.,1,76*,-61,-191,13
CC(C)[C@H](NC(=O)c1ccccc1)C(=O)OCC(=O)N1CCN(C(=O)c2ccco2)CC1,14,0,-3,-34,-13,17
CO/C(N)=C(\C#N)N=Cc1ccccc1Cl,15,1,-12,-26,11,1
CCN1CCN(Cc2ccc(NC(=O)c3ccc(C)c(NC(=O)C4=NN(c5ccccc5)C(=O)C4)c3)cc2C(F)(F)F)CC1,14,.,63*,-58,-16,.
COCCCn1cnnc1SCc1nc2sc(C(C)=O)c(C)c2c(=O)[nH]1,20,.,-2,30,-36,.
CC(=O)Nc1ccc(C2=NNC(=Nc3ccc(S(=O)(=O)N4CCOCC4)cc3)SC2)cc1,20,.,80*,-20,-55,.
COc1ccc(/C=C/C(=O)NCC(c2ccc(F)cc2)N2CCOCC2)cc1OC (stereo not drawn),12,.,-2,-6,-13,.
CCC(=O)Oc1ccc(C(=O)Nc2ccc3c(c2)OCO3)cc1,13,1,18,-17,-15,-7
SMILES,Biofilm kill mix,Mcl-1 Bim block,Mcl1-Noxa inh,Mcl1 Bid PPI,m-calpain inh,Arbovirus anti
O=C(CSc1nnc2c3ccccc3c3ccccc3c2n1)Nc1ccccc1F,.,7,61*,4,-41,-17
NC(=O)[C@@H]1CCCNc2c(I)cc([N+](=O)[O-])cc2C(=O)N[C@@H](CO)C(=O)N[C@@H](Cc2ccc(O)cc2)C(=O)N1,9,-1,14,7,3,2
NC(=S)NNc1c(F)c(F)c(F)c(F)c1F,23,0,-2,-22,20,4
CC(=O)N(NC(=O)c1ccc(C)cc1)C1CC(=O)N(c2ccccc2Cl)C1=O (stereo not drawn),-6,-1,15,-13,6,7
Cc1ccc(NC(=O)CN(C)S(=O)(=O)c2ccc(Br)s2)cc1F,18,-4,13,-4,23,6
CCOc1ccc(/C=N/NC(=O)c2nnn(-c3nonc3N)c2COc2ccc(F)cc2)cc1,27,.,9,-22,-68,.
CCc1nnc(NC(=O)CSc2nc(-c3ccc(F)cc3)cc(-c3ccccc3)c2C#N)s1,-1,-14,-14,60*,-22,-8
Cc1ccnn1CCC(=O)O,21,.,0,-26,-28,.
O=C(Cc1cccs1)Nc1cc(SCCO)cc([N+](=O)[O-])c1,16,-3,20,16,28,-8
S=c1nc[nH]c2c1ncn2C1CCCC1,27,.,-11,-31,5,.
CC(C)C[C@H](NC(=O)c1nc[nH]c1C(=O)N1CCN(C(=O)OC(C)(C)C)CC1)C(=O)OC(C)(C)C,18,-1,-34,3,20,32*
N#CC(=NCc1cccnc1)C1=C(O)c2ccccc2C1=O,5,.,4,-6,10,.
Cc1ccc2cc(C)c3nnc(SCc4ccc(C(=O)O)cc4)n3c2c1C,12,.,-12,-60,-31,.
CC(C(=O)Nc1ccc2c(c1)OCCO2)N(C)Cc1c(F)cccc1Cl (stereo not drawn),-2,1,5,-38,1,-21
CSc1nnc(SCC#N)s1,0,.,18,11,31,.
CCCCCCCCCn1c2c(c(=N)c3c1CCC3)CCC2,21,-46,12,3,51*,-36
Cc1ccc(NC(=O)Cn2c(O)c(N=NC(=O)c3cc([N+](=O)[O-])ccc3O)c3ccccc32)cc1,24,.,50*,-29,-29,.
CCCCN1C(=O)C2C3C=CC(C2C1=O)C1C2C(=O)N(CCCC)C(=O)C2C31 (stereo not drawn),3,0,-1,42,-1,1
CN(C(=O)CSc1nnc(Nc2ccccc2)s1)c1c(N)n(Cc2ccccc2)c(=O)[nH]c1=O,.,8,53*,-18,19,0
CNC(=O)COC(=O)c1cc(-c2ccco2)nc2ccccc12,1,.,76*,1,-311,.
NC(=O)c1cccn1-c1ncc(C(F)(F)F)cc1Cl,31,-4,13,83*,28,-1
O=C(NCCCN1CCOCC1)c1cccnc1SCc1ccccc1Cl,34,-3,2,-17,-21,-6
COc1cc(/C=C2/SC(=S)NC2=O)ccc1OS(=O)(=O)c1ccc(C)cc1,9,-10,98*,82*,63*,-9
CC(C)CN(C(=O)COC(=O)c1ccc(-c2ccccc2)cc1)C1CCS(=O)(=O)C1 (stereo not drawn),11,-1,1,2,-9,7
CCN=C1S/C(=C\c2cn(C(C)=O)nc2-c2ccccc2)C(=O)N1CC,10,-7,2,1,-8,-14
